Results on 57 sequences are retold here after the array DNA melting data of Ke et al. (doi:10.1101/2024.01.08.574731).

Data set [1] is described as follows: folding enthalpy; higher = less favourable; fluorescence melt of hairpins on a sequencing array, two-state fit. Particulars: sodium 0.088 M. An outline of the steps: (§1)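 Folding enthalpy and melting temperature come from bootstrapped two-state fits to Cy3 fluorescence of library hairpins carrying annealed Cy3 and quencher oligos on a sequenced MiSeq flow cell. Imaging was done in 50 mM Na-HEPES pH 8.0, 25 mM NaCl, stepping by 2.5 °C up to 60 °C, and signals were normalised to pre-quench Cy3 and to control constructs. Results of four replicates were combined by inverse variance, and fitted temperatures were raised by 9.35 °C to match UV melts.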

Data set [2] can be described thus: melting temperature; fluorescence melt of hairpins on a sequencing array, two-state fit, raised by 9.35 °C to match UV melts. The note with it: sodium 0.088 M. An outline of the steps: as §1

Turning to GATCAGTGATCTGATC ((((((....)))))), in data set [1], the folding enthalpy is -36.1 kcal/mol. Further, the Tm in data set [2] was determined as 50.2 °C.

In the case of GATCAGTGCCCTGATC ((((((....)))))), in data set [1], the folding enthalpy was -29.9 kcal/mol. Also, the Tm in data set [2] amounted to 49.9 °C.

Take GATCAGTTACCTGATC ((((((....)))))): in data set [1], the folding enthalpy was -37 kcal/mol. Moreover, in data set [2], the Tm was 50.9 °C.

In the case of GATCAGTTCACTGATC ((((((....)))))), in data set [1], the folding enthalpy is -44.8 kcal/mol. Moreover, the Tm in data set [2] was found to be 58.1 °C.

Regarding GATCAGTTCCTGATC ((((((...)))))), the folding enthalpy in data set [1] was -42.9 kcal/mol. Also, the Tm in data set [2] was determined as 50.9 °C.

Consider GATCAGTTGCCTGATC ((((((....)))))), for which the folding enthalpy in data set [1] was -41.1 kcal/mol. Moreover, the Tm in data set [2] was determined as 51.4 °C.

Turning to GATCAGTTGGCTGATC ((((((....)))))), the folding enthalpy in data set [1] is -43 kcal/mol. Besides, the Tm in data set [2] worked out at 54.3 °C.

Turning to GATCAGTTGTCTGATC ((((((....)))))), the folding enthalpy in data set [1] is -39.2 kcal/mol. In addition, in data set [2], the Tm came out at 50.5 °C.

For GATCATAAATATGATC ((((((....)))))), the folding enthalpy in data set [1] is -41.4 kcal/mol. Further, the Tm in data set [2] turned out to be 45.2 °C.

With GATCATAACAATGATC ((((((....)))))), the folding enthalpy in data set [1] is -32.1 kcal/mol. For the same sequence, the Tm in data set [2] is 47 °C.

Turning to GATCATAATCATGATC ((((((....)))))), in data set [1], the folding enthalpy is -32.1 kcal/mol. The Tm in data set [2] turned out to be 46.2 °C.

For GATCATAGAAATGATC ((((((....)))))), in data set [1], the folding enthalpy was -29.4 kcal/mol. The Tm in data set [2] came out at 41.7 °C.

For GATCATAGAATGATC ((((((...)))))), the folding enthalpy in data set [1] is -36 kcal/mol. Besides, the Tm in data set [2] is 48 °C.

As to GATCATAGATATGATC ((((((....)))))), the folding enthalpy in data set [1] was -33.6 kcal/mol. Also, the Tm in data set [2] was 47.3 °C.

With GATCATAGCAATGATC ((((((....)))))), the folding enthalpy in data set [1] is -40.3 kcal/mol. Further, in data set [2], the Tm turned out to be 47.4 °C.

For GATCATAGCCATGATC ((((((....)))))), the folding enthalpy in data set [1] was -44.5 kcal/mol. For the same sequence, the Tm in data set [2] turned out to be 47.5 °C.

In the case of GATCATAGTAATGATC ((((((....)))))), in data set [1], the folding enthalpy is -37.2 kcal/mol. For the same sequence, the Tm in data set [2] was found to be 47.3 °C.

With GATCATAGTCATGATC ((((((....)))))), the folding enthalpy in data set [1] was -32.9 kcal/mol. Besides, the Tm in data set [2] was found to be 47.2 °C.

As for GATCATATACATGATC ((((((....)))))), in data set [1], the folding enthalpy was -32.9 kcal/mol. For the same sequence, the Tm in data set [2] is 48.1 °C.

On to GATCATATTAATGATC ((((((....)))))), for which the folding enthalpy in data set [1] was -34.1 kcal/mol. Also, the Tm in data set [2] was 47.9 °C.

As to GATCATATTCATGATC ((((((....)))))), the folding enthalpy in data set [1] is -37.3 kcal/mol. In addition, the Tm in data set [2] was determined as 47.8 °C.

For GATCATCACCATGATC ((((((....)))))), the folding enthalpy in data set [1] is -36.1 kcal/mol. In data set [2], the Tm is 46.8 °C.

For the sequence GATCATCATCATGATC ((((((....)))))), the folding enthalpy in data set [1] was -34.8 kcal/mol. In data set [2], the Tm was 45 °C.

As for GATCATCCCCATGATC ((((((....)))))), the folding enthalpy in data set [1] is -34.9 kcal/mol. Moreover, the Tm in data set [2] was 46.2 °C.

Turning to GATCATCCTATGATC ((((((...)))))), in data set [1], the folding enthalpy is -33.1 kcal/mol. Further, the Tm in data set [2] was determined as 48.3 °C.

For GATCATCGACATGATC ((((((....)))))), in data set [1], the folding enthalpy is -30.4 kcal/mol. For the same sequence, the Tm in data set [2] was 44.8 °C.

As to GATCATCGGTATGATC ((((((....)))))), in data set [1], the folding enthalpy is -34.2 kcal/mol. Further, the Tm in data set [2] worked out at 46.5 °C.

For GATCATCGTCATGATC ((((((....)))))), the folding enthalpy in data set [1] is -32.4 kcal/mol. In addition, the Tm in data set [2] amounted to 45.4 °C.

GATCATCTAAATGATC ((((((....)))))): the folding enthalpy in data set [1] is -35.9 kcal/mol. The Tm in data set [2] came to 47.4 °C.

GATCATCTGGATGATC ((((((....)))))): the folding enthalpy in data set [1] was -44.9 kcal/mol. The Tm in data set [2] was found to be 53 °C.

With GATCATCTTAATGATC ((((((....)))))), the folding enthalpy in data set [1] is -36.5 kcal/mol. Also, the Tm in data set [2] came to 49 °C.

Consider GATCATCTTATGATC ((((((...)))))), for which, in data set [1], the folding enthalpy was -34.7 kcal/mol. The Tm in data set [2] was determined as 49.8 °C.

Consider GATCATCTTTATGATC ((((((....)))))), for which the folding enthalpy in data set [1] was -32.3 kcal/mol. For the same sequence, the Tm in data set [2] was 47.9 °C.

Regarding GATCATGACTATGATC ((((((....)))))), in data set [1], the folding enthalpy is -48.6 kcal/mol. In addition, the Tm in data set [2] is 54.2 °C.

As to GATCATGAGCATGATC ((((((....)))))), the folding enthalpy in data set [1] was -36.8 kcal/mol. For the same sequence, the Tm in data set [2] came to 48 °C.

Regarding GATCATGATAATGATC ((((((....)))))), the folding enthalpy in data set [1] was -48.7 kcal/mol. Moreover, in data set [2], the Tm was found to be 55.4 °C.

On to GATCATGCCAATGATC ((((((....)))))), for which the folding enthalpy in data set [1] was -45.4 kcal/mol. Further, the Tm in data set [2] came to 58.5 °C.

As for GATCATGCGATGATC ((((((...)))))), the folding enthalpy in data set [1] is -31.9 kcal/mol. The Tm in data set [2] stood at 46.9 °C.

As for GATCATGCTTATGATC ((((((....)))))), in data set [1], the folding enthalpy was -35.9 kcal/mol. Besides, the Tm in data set [2] was 48 °C.

Consider GATCATGGAAACGTGATC (((((.(....).))))), for which, in data set [1], the folding enthalpy was -31.7 kcal/mol. Also, the Tm in data set [2] is 46.5 °C.

For the sequence GATCATGGAAATGATC ((((((....)))))), the folding enthalpy in data set [1] was -36 kcal/mol. The Tm in data set [2] is 52.4 °C.

Take GATCATGGCGATGATC ((((((....)))))): the folding enthalpy in data set [1] is -49.1 kcal/mol. Besides, the Tm in data set [2] turned out to be 51.5 °C.

Consider GATCATGGGCATGATC ((((((....)))))), for which, in data set [1], the folding enthalpy is -38 kcal/mol. In data set [2], the Tm came to 49.6 °C.

Regarding GATCATGTACATGATC ((((((....)))))), the folding enthalpy in data set [1] is -40.7 kcal/mol. The Tm in data set [2] amounted to 56.5 °C.

GATCATGTGGATGATC ((((((....)))))): the folding enthalpy in data set [1] is -35.2 kcal/mol. In addition, the Tm in data set [2] is 47.3 °C.

In the case of GATCATGTTGATGATC ((((((....)))))), the folding enthalpy in data set [1] was -41.2 kcal/mol. The Tm in data set [2] amounted to 48.4 °C.

Take GATCATTCTATGATC ((((((...)))))): the folding enthalpy in data set [1] was -33.7 kcal/mol. Moreover, the Tm in data set [2] amounted to 50.7 °C.

On to GATCATTGAAATGATC ((((((....)))))), for which the folding enthalpy in data set [1] was -36.8 kcal/mol. In data set [2], the Tm is 46 °C.

As for GATCATTGAGATGATC ((((((....)))))), in data set [1], the folding enthalpy was -39.4 kcal/mol. In data set [2], the Tm was determined as 49.8 °C.

With GATCATTGCATGATC ((((((...)))))), in data set [1], the folding enthalpy was -34 kcal/mol. The Tm in data set [2] turned out to be 50.4 °C.

For GATCATTGGAATGATC ((((((....)))))), the folding enthalpy in data set [1] is -36.1 kcal/mol. Besides, the Tm in data set [2] is 46.5 °C.

Consider GATCATTGTCATGATC ((((((....)))))), for which the folding enthalpy in data set [1] was -31.7 kcal/mol. Also, in data set [2], the Tm was 46.2 °C.

Regarding GATCATTTATATGATC ((((((....)))))), the folding enthalpy in data set [1] is -35.6 kcal/mol. The Tm in data set [2] stood at 48.4 °C.

Take GATCATTTCATGATC ((((((...)))))): the folding enthalpy in data set [1] was -40.6 kcal/mol. The Tm in data set [2] turned out to be 51.8 °C.

GATCATTTCCATGATC ((((((....)))))): the folding enthalpy in data set [1] is -40.5 kcal/mol. Moreover, the Tm in data set [2] was 46.1 °C.

Turning to GATCATTTGATGATC ((((((...)))))), the folding enthalpy in data set [1] was -38.2 kcal/mol. Besides, in data set [2], the Tm is 46.6 °C.

On to GATCCAAAACTGGATC ((((((....)))))), for which the folding enthalpy in data set [1] is -31.6 kcal/mol. The Tm in data set [2] worked out at 45.6 °C.
